ChEMBL document CHEMBL2331329, “Synthesis and biological evaluation of 2-(alkoxycarbonyl)-3-anilinobenzo[b]thiophenes and thieno[2,3-b]pyridines as new potent anticancer agents” (J Med Chem, 2013)

How the values were obtained:
[1] = test system: HT-29; assay: Cytotoxicity against human HT-29 cells after 72 hrs by MTT assay; type: functional, cell-based; details: HT-29, 72 h
[2] = test system: A549; assay: Cytotoxicity against human A549 cells after 72 hrs by MTT assay; type: functional, cell-based; details: A549, 72 h
[3] = test system: HeLa; assay: Cytotoxicity against human HeLa cells after 72 hrs by MTT assay; type: functional, cell-based
[4] = test system: MCF7; assay: Cytotoxicity against human MCF7 cells after 72 hrs by MTT assay; type: functional, cell-based; details: MCF7, 72 h
[5] = test system: HL-60; assay: Cytotoxicity against human HL60 cells after 72 hrs by MTT assay; type: functional, cell-based; details: HL-60, 72 h
[6] = Cytotoxicity against human SEM cells after 72 hrs by MTT assay; type: functional, cell-based
Summary of the method: (§1)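 Cells plated at 8 × 10^3 per well, 18 h at 37 °C, 5% CO2, then fresh medium with graded compound concentrations (DMSO ≤0.25%) for 72 h. Jurkat, SEM, HL-60 grown in RPMI-1640; A549, HeLa, HT-29, MCF-7 in DMEM; 10% FBS with penicillin/streptomycin. MTT viability read-out; IC50 vs 0.25% DMSO controls; mean ± SE of at least three independent experiments.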

[7] = Cytotoxicity against human A549-T12 cells after 72 hrs by MTT assay; type: functional, cell-based; details: A549, 72 h
Summary of the method: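 Mean ± SE of at least three independent experiments. Resistance ratio = IC50 in resistant line/IC50 in nonresistant line.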

[8] = test system: Jurkat; assay: Cytotoxicity against human Jurkat cells after 72 hrs by MTT assay; type: functional, cell-based; summary of the method: as §1
[9] = organism: Bos taurus; assay: Displacement of [3H]colchicine from bovine brain tubulin at 1 uM after 20 mins by turbidimetric analysis
[10] = Inhibition of bovine brain tubulin polymerization after 20 mins by turbidimetric analysis; set-up: species or system Bos taurus
Summary of the method: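 Bovine brain tubulin (10 μM) preincubated with varying compound concentrations in glutamate buffer at 30 °C, chilled to 0 °C, 0.4 mM GTP added, then warmed to 30 °C in a recording spectrophotometer.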

[11] = organism: Bos taurus; assay: Displacement of [3H]colchicine from bovine brain tubulin at 5 uM after 20 mins by turbidimetric analysis
[12] = Cytotoxicity against human LoVo/DX cells after 72 hrs by MTT assay; type: functional, cell-based
Summary of the method: (§2)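 MTT viability test: 8 × 10^3 cells per well settled 18 h at 37 °C, 5% CO2, then given fresh medium with compound (from 10 mM DMSO stocks, final DMSO ≤0.25%) for 72 h. […] CEMVbl-100 is a vinblastine-selected P-gp line; LoVoDoxo is grown in Ham's F12 with 0.1 μg/mL doxorubicin. Resistance index = resistant IC50/parental IC50.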

[13] = test system: LoVo; assay: Resistance index, ratio of IC50 for human LoVo/DX cells to IC50 for human LoVo cells; type: functional; summary of the method: as §2
[14] = test system: LoVo; assay: Cytotoxicity against human LoVo cells after 72 hrs by MTT assay; type: functional, cell-based; summary of the method: as §2

| inhibition [9] | IC50 [10] | inhibition [11] | SMILES | IC50 [1] | IC50 [2] | IC50 [3] | IC50 [4] | IC50 [5] | IC50 [6] | IC50 [7] | IC50 [8] | IC50 [12] | Ratio IC50 [13] | IC50 [14] |
| --- | --- | --- | --- | --- | --- | --- | --- | --- | --- | --- | --- | --- | --- | --- |
|  |  |  | COC(=O)c1sc2c(C)cccc2c1Nc1cc(OC)c(OC)c(OC)c1 | 552 nM | 3.93 µM | 1730 nM | 4.55 µM | 4.27 µM | 1630 nM |  |  |  |  |  |
|  |  |  | CC(=O)O[C@H]1C(=O)[C@@]2(C)[C@H]([C@H](OC(=O)c3ccccc3)[C@]3(O)C[C@H](OC(=O)[C@H](O)[C@@H](NC(=O)c4ccccc4)c4ccccc4)C(C)=C1C3(C)C)[C@]1(OC(C)=O)CO[C@@H]1C[C@@H]2O [PACLITAXEL] |  |  |  |  |  |  | 92.3 nM |  |  |  |  |
|  |  |  | COC(=O)c1sc2cccc(C)c2c1Nc1cc(OC)c(OC)c(OC)c1 | 1020 nM | 4.58 µM | 1300 nM | 8.19 µM | 3.39 µM | 2500 nM |  | 6.71 µM |  |  |  |
| 58% | 1100 nM | 89% | CCOC(=O)c1sc2cc(C)ccc2c1Nc1cc(OC)c(OC)c(OC)c1 | 6 nM | 0.0072 µM | 0.38 nM | 0.009 µM | 0.0039 µM | 1.5 nM |  | 0.0004 µM |  |  |  |
|  |  |  | COc1cccc2c1C(=O)c1c(O)c3c(c(O)c1C2=O)C[C@@](O)(C(=O)CO)C[C@@H]3O[C@H]1C[C@H](N)[C@H](O)[C@H](C)O1 [DOXORUBICIN] |  |  |  |  |  |  |  |  | 11.3 µM | 118 | 95.6 nM |
